From ChEMBL document CHEMBL1155442, “Click chemistry approach to new N-substituted aminocyclitols as potential pharmacological chaperones for Gaucher disease” (J Med Chem, 2010)
The source made the active and inactive calls. The calls are words filed in the database; no cut-off is given here.

Legend:
[1] = Cytotoxicity against human fibroblast after 24 hrs by MTT assay; type: cell-based; conditions: human fibroblasts
[2] = target: T1, Lysosomal acid glucosylceramidase (Homo sapiens) (UniProt P04062); experiment: Binding affinity to recombinant beta-glucocerebrosidase assessed as enzymatic activity at 150 uM after 40 mins by thermal stabilization assay relative to control
T1 sequence (whole entry): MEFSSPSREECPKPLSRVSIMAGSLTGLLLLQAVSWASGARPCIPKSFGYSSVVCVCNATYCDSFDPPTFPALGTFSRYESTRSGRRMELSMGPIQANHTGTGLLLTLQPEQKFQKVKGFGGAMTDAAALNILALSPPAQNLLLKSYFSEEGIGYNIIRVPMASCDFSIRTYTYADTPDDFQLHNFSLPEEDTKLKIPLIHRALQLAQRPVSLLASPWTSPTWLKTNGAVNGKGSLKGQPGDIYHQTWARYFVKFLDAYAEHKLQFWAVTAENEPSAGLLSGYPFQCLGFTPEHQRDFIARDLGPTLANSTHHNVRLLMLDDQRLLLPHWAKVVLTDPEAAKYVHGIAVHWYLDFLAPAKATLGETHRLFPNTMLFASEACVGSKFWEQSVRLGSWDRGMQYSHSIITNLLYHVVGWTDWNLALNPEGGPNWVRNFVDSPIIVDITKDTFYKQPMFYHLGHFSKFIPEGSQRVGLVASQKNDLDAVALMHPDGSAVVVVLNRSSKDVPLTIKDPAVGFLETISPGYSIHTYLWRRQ

[3] = target: T2, Lysosomal acid glucosylceramidase (Homo sapiens, UniProt P04062); experiment: Inhibition of recombinant beta-glucocerebrosidase at pH 7.4 after 10 mins by fluorimetry
T2 sequence (P04062 whole entry): T1 sequence (whole entry)

[4] = target: T1, Lysosomal acid glucosylceramidase (Homo sapiens); experiment: Inhibition of beta-glucocerebrosidase in human fibroblast at 50 uM after 24 hrs by fluorescence assay
Summary of the method: (§1)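 Wild-type human fibroblasts exposed to compound for 24 h (10, 20 or 50 μM, as listed) with 5 mM substrate. Cellular GCase activity then measured.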

[5] = target: T2, Lysosomal acid glucosylceramidase; experiment: Competitive inhibition of beta-glucocerebrosidase at pH 5.2 by Lineweaver-Burke plot analysis
[6] = target: T2, Lysosomal acid glucosylceramidase; experiment: Inhibition of recombinant beta-glucocerebrosidase at pH 5.2 after 10 mins by fluorimetry
[7] = tested on: Oryza sativa; experiment: Inhibition of rice alpha-glucosidase at 0.1 mM
[8] = Dissociation constant, pKa of the compound; type: physicochemical
[9] = tested on: Oryza sativa; experiment: Inhibition of rice alpha-galactosidase at 0.1 mM
[10] = target: T1, Lysosomal acid glucosylceramidase (Homo sapiens); experiment: Binding affinity to recombinant beta-glucocerebrosidase assessed as enzymatic activity at 50 uM after 20 mins by thermal stabilization assay relative to control
[11] = target: T2, Lysosomal acid glucosylceramidase; experiment: Inhibition of recombinant beta-glucocerebrosidase after 10 mins by fluorimetry
Summary of the method: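 Imiglucerase (0.1 mg/mL stock) in McIlvaine buffer, pH 5.2 or 7.4, with 0.2% sodium taurocholate and 0.1% Triton X-100. Preincubated 30 min at 37 °C with or without inhibitor. Then 4 mM 4-methylumbelliferyl-β-D-glucopyranoside added for 10 min at 37 °C. Stopped with glycine/NaOH pH 10.6; 4-MU read at ex 355/em 460 nm. IC50 from % activity vs log[I], at least five concentrations.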

[12] = target: T1, Lysosomal acid glucosylceramidase (Homo sapiens); experiment: Binding affinity to recombinant beta-glucocerebrosidase assessed as enzymatic activity at 50 uM after 60 mins by thermal stabilization assay relative to control
[13] = tested on: Prunus dulcis; experiment: Inhibition of sweet almond beta-glucosidase at 0.1 mM
[14] = target: T1, Lysosomal acid glucosylceramidase (Homo sapiens); experiment: Inhibition of beta-glucocerebrosidase in human fibroblast at 10 uM after 24 hrs by fluorescence assay; summary of the method: as §1
[15] = Selectivity index, ratio of CC50 for human fibroblast to Ki for beta-glucocerebrosidase
[16] = target: T1, Lysosomal acid glucosylceramidase (Homo sapiens); experiment: Binding affinity to recombinant beta-glucocerebrosidase assessed as enzymatic activity at 100 uM after 40 mins by thermal stabilization assay relative to control
[17] = target: T3, Beta-galactosidase (Bos taurus) (UniProt Q58D55); experiment: Inhibition of bovine liver beta-galactosidase at 0.1 mM
T3 sequence (whole entry): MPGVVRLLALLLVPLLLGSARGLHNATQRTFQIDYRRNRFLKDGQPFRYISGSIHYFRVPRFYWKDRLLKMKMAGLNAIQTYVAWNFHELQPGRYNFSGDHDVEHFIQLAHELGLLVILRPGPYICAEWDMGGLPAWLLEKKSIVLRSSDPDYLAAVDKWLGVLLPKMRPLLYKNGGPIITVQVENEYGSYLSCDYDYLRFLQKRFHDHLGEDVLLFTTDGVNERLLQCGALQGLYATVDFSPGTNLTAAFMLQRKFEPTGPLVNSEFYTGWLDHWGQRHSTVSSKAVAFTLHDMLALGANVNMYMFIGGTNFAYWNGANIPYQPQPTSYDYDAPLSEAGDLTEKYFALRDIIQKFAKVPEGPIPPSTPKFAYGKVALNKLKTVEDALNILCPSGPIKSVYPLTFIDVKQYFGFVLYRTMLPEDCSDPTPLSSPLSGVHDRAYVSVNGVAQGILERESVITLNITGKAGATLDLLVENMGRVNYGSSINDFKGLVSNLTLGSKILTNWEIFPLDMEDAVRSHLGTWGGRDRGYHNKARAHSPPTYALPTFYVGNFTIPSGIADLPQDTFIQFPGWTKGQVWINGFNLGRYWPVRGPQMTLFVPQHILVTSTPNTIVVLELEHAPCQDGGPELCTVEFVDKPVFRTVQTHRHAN

[18] = target: T1, Lysosomal acid glucosylceramidase (Homo sapiens); experiment: Binding affinity to recombinant beta-glucocerebrosidase assessed as enzymatic activity at 100 uM after 20 mins by thermal stabilization assay relative to control
[19] = target: T1, Lysosomal acid glucosylceramidase (Homo sapiens); experiment: Binding affinity to recombinant beta-glucocerebrosidase assessed as enzymatic activity at 50 uM after 40 mins by thermal stabilization assay relative to control
[20] = target: T1, Lysosomal acid glucosylceramidase (Homo sapiens); experiment: Binding affinity to recombinant beta-glucocerebrosidase assessed as enzymatic activity at 150 uM after 20 mins by thermal stabilization assay relative to control
[21] = target: T1, Lysosomal acid glucosylceramidase (Homo sapiens); experiment: Inhibition of beta-glucocerebrosidase in human fibroblast at 20 uM after 24 hrs by fluorescence assay; summary of the method: as §1
[22] = tested on: Saccharomyces cerevisiae; experiment: Inhibition of yeast alpha-glucosidase at 0.1 mM
[23] = target: T1, Lysosomal acid glucosylceramidase (Homo sapiens); experiment: Binding affinity to recombinant beta-glucocerebrosidase assessed as enzymatic activity at 100 uM after 60 mins by thermal stabilization assay relative to control
[24] = target: T1, Lysosomal acid glucosylceramidase (Homo sapiens); experiment: Binding affinity to recombinant beta-glucocerebrosidase assessed as enzymatic activity at 150 uM after 60 mins by thermal stabilization assay relative to control
[25] = Cytotoxicity against human fibroblast at 300 uM after 24 hrs by MTT assay; type: cell-based

Row | fold change (FC) [2] | IC50 [3] | inhibition [4] | Ki [5] | IC50 [6] | inhibition [7] | pKa [8] | inhibition [9] | fold change (FC) [10] | IC50 [11] | fold change (FC) [12] | inhibition [13] | fold change (FC) [16] | inhibition [17] | fold change (FC) [18] | fold change (FC) [19] | fold change (FC) [20] | inhibition [22] | fold change (FC) [23] | Structure (SMILES) | Activity [25] | also measured
1 | 6.1 | 11 µM | < 5% | – | 44.7 µM | inactive | 9.1 | inactive | 2.22 | 44.7 µM | 4.62 | inactive | 5.75 | inactive | 2.32 | 4.54 | 2.37 | inactive | 7.6 | CCCCCCCCCn1cc(CCN[C@H]2[C@H](O)[C@@H](O)[C@H](O)[C@@H](O)[C@@H]2O)nn1 | Non-toxic | fold change (FC) [24]: 9.44
2 | – | 1.1 µM | 20% | 1.8 µM | 1 µM | inactive | 7.7 | inactive | – | 1.05 µM | – | inactive | – | inactive | – | – | – | inactive | – | CCCCCCCCn1cc(CN[C@H]2[C@H](O)[C@@H](O)[C@H](O)[C@@H](O)[C@@H]2O)nn1 | Non-toxic | –
3 | – | 18.2 µM | 40% | 19.9 µM | 35.4 µM | inactive | 9.4 | inactive | – | 35.5 µM | – | inactive | – | inactive | – | – | – | inactive | – | CCCCCCCCn1cc(CCCN[C@H]2[C@H](O)[C@@H](O)[C@H](O)[C@@H](O)[C@@H]2O)nn1 | – | CC50 at 24 h [1]: 97 µM
4 | 7.23 | 0.2 µM | 50% | 0.33 µM | 0.2 µM | inactive | 7.1 | inactive | 2.06 | 0.224 µM | 9.95 | inactive | 6.71 | inactive | 2.28 | 5.69 | 2.34 | inactive | 13 | CCCCCCCCCn1cc(CN[C@H]2[C@H](O)[C@@H](O)[C@H](O)[C@@H](O)[C@@H]2O)nn1 | Non-toxic | Selectivity Index [15]: >=900; fold change (FC) [24]: 15.5
5 | – | 55.9 µM | < 5% | – | 167 µM | inactive | 9.1 | inactive | – | 166 µM | – | inactive | – | inactive | – | – | – | inactive | – | CCCCCCCCn1cc(CCN[C@H]2[C@H](O)[C@@H](O)[C@H](O)[C@@H](O)[C@@H]2O)nn1 | Non-toxic | –

The remaining lines, values behind:

Row | Structure (SMILES) | fold change (FC) [2] | IC50 [3] | inhibition [4] | Ki [5] | IC50 [6] | inhibition [7] | pKa [8] | inhibition [9] | fold change (FC) [10] | IC50 [11] | fold change (FC) [12] | inhibition [13] | fold change (FC) [16] | inhibition [17] | fold change (FC) [18] | fold change (FC) [19] | fold change (FC) [20] | inhibition [22] | fold change (FC) [23] | Activity [25] | also measured
6 | CCCCCCCCCCCCCCn1cc(CN[C@H]2[C@H](O)[C@@H](O)[C@H](O)[C@@H](O)[C@@H]2O)nn1 | 5.91 | 0.1 µM | Toxic | 0.08 µM | 0.09 µM | inactive | 7.7 | inactive | 2.82 | 0.0891 µM | 13.8 | inactive | 7.48 | inactive | 2.88 | 7.86 | 2.67 | inactive | 13.2 | – | CC50 at 24 h [1]: 19 µM; inhibition [14]: 93%; Selectivity Index [15]: 237; inhibition [21]: Toxic; fold change (FC) [24]: 9.4
7 | O[C@@H]1[C@@H](O)[C@H](O)[C@@H](NCc2cn(CCc3ccccc3)nn2)[C@H](O)[C@H]1O | – | 25 µM | < 5% | 19.1 µM | 10.8 µM | inactive | 7.8 | inactive | – | 10.7 µM | – | inactive | – | inactive | – | – | – | inactive | – | Non-toxic | –
8 | CCCCN1C[C@H](O)[C@@H](O)[C@H](O)[C@H]1CO | – | – | – | – | – | – | – | – | – | – | – | – | – | – | – | – | – | – | – | Non-toxic | –
9 | CCCOCCCCCCn1cc(CN[C@H]2[C@H](O)[C@@H](O)[C@H](O)[C@@H](O)[C@@H]2O)nn1 | – | 6.2 µM | < 5% | 2.4 µM | 7.4 µM | inactive | 7.1 | inactive | – | 7.41 µM | – | inactive | – | inactive | – | – | – | inactive | – | Non-toxic | –
10 | CCCCCCCCCN1C[C@H](O)[C@@H](O)[C@H](O)[C@H]1CO | – | – | – | – | – | – | – | – | – | – | – | – | – | – | – | – | – | – | – | Non-toxic | –
11 | CCCCCCCCCCn1cc(CCCN[C@H]2[C@H](O)[C@@H](O)[C@H](O)[C@@H](O)[C@@H]2O)nn1 | – | 1.2 µM | 20% | 7.6 µM | 3.5 µM | inactive | 9.9 | inactive | – | 3.47 µM | – | inactive | – | inactive | – | – | – | inactive | – | – | CC50 at 24 h [1]: 170 µM
12 | CCCCn1cc(CN[C@H]2[C@H](O)[C@@H](O)[C@H](O)[C@@H](O)[C@@H]2O)nn1 | – | – | < 5% | – | 178 µM | inactive | 7.2 | inactive | – | 178 µM | – | inactive | – | inactive | – | – | – | inactive | – | Non-toxic | –
13 | CCCCCCCCCCN[C@H]1[C@H](O)[C@@H](O)[C@H](O)[C@@H](O)[C@@H]1O | 5.85 | – | – | 0.3 µM | 1.8 µM | – | – | – | 1.29 | – | 2.24 | – | 4.49 | – | 1.84 | 2.33 | 1.99 | – | 4.89 | Non-toxic | fold change (FC) [24]: 11.3
